≈ marks a conversion by molar mass, not a printed value. Calls of active or inactive are those of the source. No cut-off for these calls is given here.
What was measured:
HeLa = assay: Cytostatic activity against human HeLa cells assessed as growth inhibition after 72 hrs by colorimetric method; type: functional; conditions: read-out: ED50 (the source's name)
How it was run: (§1)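 HeLa or KB cells at 10⁵ cells/mL in Minimal Medium Eagle with 10% fetal calf serum were incubated at 37 °C in Leighton tubes. After the cells attached (2-3 h), compound was added in sterile saline with 0.05% Tween 80, making up 10% of the final volume. After 72 h at 37 °C, growth was read as cell protein (Oyama–Eagle colorimetric method). 6-Mercaptopurine was the positive control. ED₅₀ was derived.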

KB = assay: Cytostatic activity against human KB cells assessed as growth inhibition after 72 hrs by colorimetric method; type: functional; conditions: read-out: ED50 (the source's name); how it was run: as §1
Ehrlich [1] = assay: Inhibition of RNA synthesis in mouse Ehrlich ascite carcinoma cells assessed as incorporation of [3H]uridine after 1.5 hrs by liquid scintillation spectrophotometer; type: functional, cell-based
How it was run: (§2)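 Ehrlich ascites cells were taken from mice bearing 7-day nonbloody tumors, washed in saline, and resuspended at 5×10⁵ cells/mL in Eagle Spinner medium with 10% fetal calf serum. They were stirred 1.5 h at 37 °C with compound and one labelled precursor: [¹⁴C]glucose 0.2 μCi, [³H]thymidine 0.1 μCi, [³H]uridine 0.5 μCi, or [³H]proline. Then 1 mL samples were diluted in cold saline and pelleted.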

Ehrlich [2] = assay: Inhibition of DNA synthesis in mouse Ehrlich ascite carcinoma cells assessed as incorporation of [3H]thymidine after 1.5 hrs by liquid scintillation spectrophotometer; type: functional, cell-based; how it was run: as §2
Ehrlich [3] = assay: Inhibition of protein synthesis in mouse Ehrlich ascite carcinoma cells assessed as incorporation of [3H]proline after 1.5 hrs by liquid scintillation spectrophotometer; type: functional, cell-based; how it was run: as §2
Ehrlich [4] = assay: Inhibition of [3H]glucose uptake in mouse Ehrlich ascite carcinoma cells after 1.5 hrs by liquid scintillation spectrophotometer; type: functional, cell-based; conditions: in the assay text read “[14C]glucose” for “[3H]glucose”; how it was run: as §2
Ehrlich [5] = assay: Irreversible inhibition of [3H]glucose uptake in mouse Ehrlich ascite carcinoma cells at 10 ug/ml after 1.5 hrs by liquid scintillation spectrophotometer; type: functional, cell-based; conditions: in the assay text read “[14C]glucose” for “[3H]glucose”
How it was run: (§3)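 For reversibility, Ehrlich ascites cells were preincubated 1.5 h at 37 °C with or without 10 μg/mL quinone. They were washed in saline at room temperature and resuspended in fresh Eagle Spinner medium. They were then incubated at 37 °C with radiolabelled glucose, thymidine, uridine or proline at the same amounts as the direct assay. Samples were taken over time to follow incorporation.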

Ehrlich [6] = assay: Irreversible inhibition of protein synthesis in mouse Ehrlich ascite carcinoma cells assessed as incorporation of [3H]proline at 10 ug/ml after 1.5 hrs by liquid scintillation spectrophotometer; type: functional, cell-based; how it was run: as §3
Ehrlich [7] = assay: Irreversible inhibition of DNA synthesis in mouse Ehrlich ascite carcinoma cells assessed as incorporation of [3H]thymidine at 10 ug/ml after 1.5 hrs by liquid scintillation spectrophotometer; type: functional, cell-based; how it was run: as §3
Ehrlich [8] = assay: Irreversible inhibition of RNA synthesis in mouse Ehrlich ascite carcinoma cells assessed as incorporation of [3H]uridine at 10 ug/ml after 1.5 hrs by liquid scintillation spectrophotometer; type: functional, cell-based; how it was run: as §3

Compound	EC50 (HeLa) [µg/mL]	EC50 (KB) [µg/mL]	inhibition (Ehrlich [1])	inhibition (Ehrlich [2])	inhibition (Ehrlich [3])	inhibition (Ehrlich [4])	inhibition (Ehrlich [5])	inhibition (Ehrlich [6])	inhibition (Ehrlich [7])	inhibition (Ehrlich [8])
CC1=CC(=O)c2nn(C)nc2C1=O	0.3 (≈ 1.69 µM)	2.5 (≈ 14.1 µM)	Active	Active	Active	Active	–	–	–	–
COC(=O)Cn1nc2c(n1)C(=O)C(C)=CC2=O	0.5 (≈ 2.13 µM)	1.5 (≈ 6.38 µM)	Active	Active	Active	Active	Active	Active	Active	Active
CC1=C(C)C(=O)c2nn(Cc3ccccc3)nc2C1=O	0.8 (≈ 2.99 µM)	3.5 (≈ 13.1 µM)	Active	Active	Active	Active	–	–	–	–
Sc1ncnc2nc[nH]c12 [MERCAPTOPURINE ANHYDROUS]	0.1 (≈ 0.657 µM)	0.1 (≈ 0.657 µM)	–	–	–	–	–	–	–	–
COC(=O)C(C)n1nc2c(n1)C(=O)C(C)=C(C)C2=O (stereo not given)	0.9 (≈ 3.42 µM)	3.5 (≈ 13.3 µM)	Active	Active	Active	Active	–	–	–	–
COC(=O)Cn1nc2c(n1)C(=O)C(C)=C(C)C2=O	1 (≈ 4.01 µM)	4 (≈ 16 µM)	Active	Active	Active	Active	–	–	–	–

The next lines start with results.

EC50 (HeLa) [µg/mL]	EC50 (KB) [µg/mL]	Compound	inhibition (Ehrlich [1])	inhibition (Ehrlich [2])	inhibition (Ehrlich [3])	inhibition (Ehrlich [4])	inhibition (Ehrlich [5])	inhibition (Ehrlich [6])	inhibition (Ehrlich [7])	inhibition (Ehrlich [8])
> 100	> 100	COC(=O)Cn1n[n+]([O-])c2cc(C)c(C)cc21	–	–	–	–	–	–	–	–
> 100	> 100	COC(=O)C(C)n1n[n+]([O-])c2cc(C)c(C)cc21 (stereo not given)	–	–	–	–	–	–	–	–
> 100	> 100	Cc1cc2c(cc1C)[n+]([O-])nn2Cc1ccccc1	–	–	–	–	–	–	–	–
> 100	> 100	Cc1cc2c(cc1C)[n+]([O-])nn2C	–	–	–	–	–	–	–	–
0.5 (≈ 2.62 µM)	3 (≈ 15.7 µM)	CC1=C(C)C(=O)c2nn(C)nc2C1=O	Active	Active	Active	Active	–	–	–	–

— ChEMBL document CHEMBL3244345, “Cytostatic quinones. 3. Synthesis of benzotriazolequinones by a new oxidation with m-chloroperbenzoic acid. Biochemical studies” (1978)
